What was measured:
[1] = Growth inhibition of human NALM16 cells after 72 hrs by CellTiter-Glo reagent based assay; type: functional, cell-based
[2] = test system: REH; assay: Growth inhibition of human REH cells after 72 hrs by CellTiter-Glo reagent based assay; type: functional, cell-based
[3] = Growth inhibition of mouse CPC300 cells after 72 hrs by CellTiter-Glo reagent based assay; type: functional, cell-based
[4] = test system: 697; assay: Growth inhibition of human 697 cells after 72 hrs by CellTiter-Glo reagent based assay; type: functional, cell-based
[5] = test system: PC-3; assay: Growth inhibition of human PC3 cells after 72 hrs by CellTiter-Glo reagent based assay; type: functional; conditions: PC-3, 72 h
How it was run: (§1)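 Cancer cell lines (PC3 prostate, HT29 colorectal carcinoma, MDA-MB-231 breast) were screened by quantitative high-throughput screening in whole cells, and CC50 values were derived.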

[6] = test system: HT-29; assay: Growth inhibition of human HT-29 cells after 72 hrs by CellTiter-Glo reagent based assay; type: functional; conditions: HT-29, 72 h; how it was run: as §1
[7] = test system: BJ; assay: Growth inhibition of human BJ cells after 72 hrs by CellTiter-Glo reagent based assay; type: cell-based
How it was run: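 Normal human foreskin fibroblast (BJ) counter-screen for cytotoxicity, with drug tested at 10 μM.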

[8] = test system: MDA-MB-231; assay: Growth inhibition of human MDA-MB-231 cells after 72 hrs by CellTiter-Glo reagent based assay; type: functional; conditions: MDA-MB-231, 72 h; how it was run: as §1
[9] = test system: Raji; assay: Growth inhibition of human Raji cells after 72 hrs by CellTiter-Glo reagent based assay; type: functional, cell-based
[10] = test system: Jurkat E6.1; assay: Growth inhibition of human Jurkat E6-1 cells after 72 hrs by CellTiter-Glo reagent based assay; type: functional, cell-based
[11] = Homo sapiens, NALM16, 72 h, read-out: EC50
[12] = Homo sapiens, REH, 72 h, read-out: EC50
[13] = Mus musculus, CPC300, 72 h, read-out: EC50
[14] = Homo sapiens, 697, 72 h, read-out: EC50
[15] = Homo sapiens, Raji, 72 h, read-out: EC50

| Structure (SMILES) | EC50 [1, 11] [µM] | EC50 [2, 12] [µM] | EC50 [3, 13] [µM] | EC50 [4, 14] [µM] | CC50 [5] [µM] | CC50 [6] [µM] | EC50 [7] [µM] | CC50 [8] [µM] | EC50 [9, 15] [µM] | EC50 ([10]; Homo sapiens, Jurkat E6.1, 72 h, read-out: EC50) [µM] | EC50 ([2]; reh) | EC50 ([3]; cpc300) | EC50 [4]; 697 | EC50 ([10]; jurkat e6.1) | EC50 ([1]; nalm16) | EC50 ([9]; raji) |
| --- | --- | --- | --- | --- | --- | --- | --- | --- | --- | --- | --- | --- | --- | --- | --- | --- |
| CC1=C(CC(=O)NCc2ccccc2)c2cc(F)ccc2/C1=C\c1ccc([S+](C)[O-])cc1 (configuration not stated) | 1.3 | 3.3 | 120 | 4.1 | 2.64 | 0.5 | > 7.57 | 0.78 | 2.6 | 1.3 | – | – | – | – | – | – |
| CCN(CC)CCCNC(=O)CC1=C(C)/C(=C/c2ccc(SC)cc2)c2ccc(F)cc21 | – | – | – | – | 4.33 | 1.53 | > 7.57 | 3.19 | 21 | – | Not Active | Not Active | Not Active | Not Active | – | – |
| CSc1ccc(/C=C2/C(C)=C(CC(=O)N3CCN(c4ccncc4)CC3)c3cc(F)ccc32)cc1 | – | – | 50 | – | 2.76 | 1.13 | > 7.57 | 3.08 | – | – | Not Active | – | Not Active | Not Active | Not Active | Not Active |
| CC1=C(CC(=O)N(C)CCN(C)C)c2cc(F)ccc2/C1=C\c1nc2ccccc2s1 | 0.3 | – | – | – | 5.88 | 2.02 | > 7.57 | 3.8 | – | – | Not Active | Not Active | Not Active | Not Active | – | Not Active |
| CC1=C(CC(=O)NCCN2CCCC2)c2cc(F)ccc2/C1=C\c1nc2ccccc2s1 | – | 18 | – | – | 4.94 | 1.21 | > 7.57 | 3.56 | 47 | – | – | Not Active | Not Active | Not Active | Not Active | – |
| CSc1ccc(/C=C2/C(C)=C(CC(=O)N3CCN(CCN(C)C)CC3)c3cc(F)ccc32)cc1 | 1.9 | – | 27 | – | 6.23 | 2.17 | > 7.57 | 4.05 | – | – | Not Active | – | Not Active | Not Active | – | Not Active |
| COc1cc(/C=C2/C(C)=C(CC(=O)N(C)CCN(C)C(=O)[C@@H](N)C(C)C)c3cc(F)ccc32)cc(OC)c1OC | – | – | – | 0.96 | 17.7 | 10.7 | > 7.57 | 18.8 | – | – | – | Not Active | – | Not Active | Not Active | Not Active |
| CSc1ccc(/C=C2/C(C)=C(CC(=O)N3CCCN(C)CC3)c3cc(F)ccc32)cc1 | 0.49 | – | – | – | 7.35 | 2.94 | > 7.57 | 7.21 | – | – | Not Active | Not Active | Not Active | Not Active | – | – |
| CSc1ccc(/C=C2/C(C)=C(CC(=O)N(C)CCN(C)C)c3cc(F)ccc32)cc1 | 0.071 | – | – | – | 5.63 | 1.83 | > 7.57 | 3.98 | 0.83 | – | Not Active | Not Active | Not Active | Not Active | – | – |
| CC1=C(CC(=O)N2CCN(c3ccncc3)CC2)c2cc(F)ccc2/C1=C\c1nc2ccccc2s1 | – | – | 72 | – | 12.3 | 5.25 | > 7.57 | 7.71 | – | – | Not Active | – | Not Active | Not Active | Not Active | Not Active |
| CSc1ccc(/C=C2/C(C)=C(CC(=O)N3CCC[C@H]3CN3CCCC3)c3cc(F)ccc32)cc1 | – | – | – | – | 5.1 | 1.55 | > 7.57 | 4.16 | 76 | – | Not Active | Not Active | Not Active | Not Active | – | – |
| CC1=C(CC(=O)N2CCN(CCCN(C)C)CC2)c2cc(F)ccc2/C1=C\c1nc2ccccc2s1 | 0.097 | – | – | – | 4.21 | 1.62 | > 7.57 | 2.9 | – | – | Not Active | Not Active | Not Active | Not Active | – | Not Active |
| CC1=C(CC(=O)NCCCN(C)C)c2cc(F)ccc2/C1=C\c1nc2ccccc2s1 | 0.35 | – | 65 | – | 3.25 | 1.05 | > 7.57 | 1.93 | – | – | Not Active | – | Not Active | Not Active | – | Not Active |
| CSc1ccc(/C=C2/C(C)=C(CC(=O)N3CCN(CCCN(C)C)CC3)c3cc(F)ccc32)cc1 | – | – | – | – | 4.28 | 1.69 | > 7.57 | 3.77 | 76 | – | Not Active | Not Active | Not Active | Not Active | – | – |
| CSc1ccc(/C=C2/C(C)=C(CC(=O)NCCN(C)C)c3cc(F)ccc32)cc1 | – | – | – | – | 3.12 | 0.65 | > 7.57 | 2.67 | – | – | Not Active | Not Active | Not Active | Not Active | Not Active | Not Active |
| CSc1ccc(/C=C2/C(C)=C(CC(=O)N(C)CCN(C)S(C)(=O)=O)c3cc(F)ccc32)cc1 | – | – | – | – | 15.5 | 4.04 | – | 11.6 | – | – | – | – | – | – | – | – |
| COc1cc(/C=C2/C(C)=C(CC(=O)N3CCN(c4ccncc4)CC3)c3cc(F)ccc32)cc(OC)c1OC | – | 27 | – | – | 5.45 | 2.79 | > 7.57 | 6.5 | – | – | – | Not Active | Not Active | Not Active | Not Active | Not Active |
| COc1cc(/C=C2/C(C)=C(CC(=O)NCCN3CCCCC3)c3cc(F)ccc32)cc(OC)c1OC | – | – | – | – | 9.62 | 4.18 | – | 10.4 | – | – | – | – | – | – | – | – |
| CSc1ccc(/C=C2/C(C)=C(CC(=O)NCc3ccc(N(C)C)cc3)c3cc(F)ccc32)cc1 | – | – | – | – | > 50 | > 50 | – | > 50 | – | – | – | – | – | – | – | – |
| COc1cc(/C=C2/C(C)=C(CC(=O)NCCN3CCCC3)c3cc(F)ccc32)cc(OC)c1OC | – | – | – | – | 46.5 | 13.4 | – | 41.1 | – | – | – | – | – | – | – | – |
